Source: PubChem (The Scripps Research Institute Molecular Screening Center)
ADAM10 inh: inhibits human ADAM10. O14672. recombinant ADAM10, EDANS/DABCYL FRET peptide cleavage, 3 h. inhibition, % at 7 µM. hit rate 0.62% among 370,000;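 active means inhibition above a per-campaign cutoff equal to the mean of compounds falling between control-based bounds plus 3 SD, cut at about 20% in these data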
Target sequence (O14672 214-748 limits assumed): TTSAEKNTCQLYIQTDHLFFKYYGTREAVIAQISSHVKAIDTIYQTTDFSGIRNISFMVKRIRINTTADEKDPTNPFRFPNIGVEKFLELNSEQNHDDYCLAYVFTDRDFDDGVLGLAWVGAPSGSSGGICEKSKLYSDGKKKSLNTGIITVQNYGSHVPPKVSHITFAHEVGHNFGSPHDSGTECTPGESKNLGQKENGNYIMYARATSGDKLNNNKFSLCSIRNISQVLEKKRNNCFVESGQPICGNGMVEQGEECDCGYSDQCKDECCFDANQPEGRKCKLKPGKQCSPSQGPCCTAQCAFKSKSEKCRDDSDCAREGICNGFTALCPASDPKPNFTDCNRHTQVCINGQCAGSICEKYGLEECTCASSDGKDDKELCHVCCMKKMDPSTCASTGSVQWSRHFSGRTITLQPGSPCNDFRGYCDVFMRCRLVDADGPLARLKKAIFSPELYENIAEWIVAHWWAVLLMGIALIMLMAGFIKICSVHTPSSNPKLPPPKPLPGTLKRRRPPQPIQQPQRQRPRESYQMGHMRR
ADAM17 inh: ADAM17 inhibition, QFRET primary screen | inhibition, % at 6.95 µM | P78536 | hit rate 0.83% among 370,000 | recombinant ADAM17, EDANS/DABCYL FRET peptide cleavage;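 active means inhibition above the mean of compounds lying between control limits plus 3 SD, set per campaign, cut at about 8.5% in these data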
TbMetRS inhib: blocks T. brucei methionyl-tRNA synthetase activity | purified T. brucei MetRS, ATP depletion, Kinase-Glo luminescence | inhibition, % at 11.9 µM | hit rate 0.4% among 360,000 | AID 624268;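 active means inhibition above a per-plate cutoff of the control wells' mean inhibition plus 3 SD, cut at about 5.5% in these data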
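System: purified T. brucei MetRS enzyme / Detection: Kinase-Glo luciferase luminescence reporting remaining unconsumed ATP / Medium: HEPES buffer with MgCl2, KCl, DTT, spermine, BSA, pyrophosphatase / Replication: singlicate, one well per compound / Evaluation: percent inhibition relative to median high and low control wells / Schedule: 2 h aminoacylation at 25 °C after 15 min preincubation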
PLCb3 inh: inhibitors of human phospholipase C beta3; inhibition, % at 12.2 µM; Q01970; Purified PLC-beta3, fluorogenic substrate, fluorescence; hit rate 0.18% among 370,000
PLC-gamma1 inh: blocks human PLC-gamma1 enzyme activity; P19174; purified PLC-gamma1, fluorogenic substrate, fluorescence; inhibition, % at 12.2 µM; hit rate 0.84% among 370,000; AID 720700; in the data active means inhibition above about 9.5%
PLCg1 ctr: counter-screen for PLC-beta3 inhibitors: inhibitors of human PLC-gamma1; inhibition, % at 12.3 µM; AID 743258; hit rate 3.1% among 3,300; purified PLC-gamma1, fluorogenic substrate, fluorescence; shares compounds with PLC-gamma1 inh; in the data active means inhibition above about 9.5%
PLCbeta3 conf: confirmation of human PLC-beta3 inhibitors; AID 743261; inhibition, % at 12.3 µM; shares compounds with PLC-gamma1 inh; hit rate 1% among 3,300; purified PLC-beta3, fluorogenic substrate fluorescence
Each line names hits and unclear results; the compound was inactive in the other large screens (follow-up assays come after a bar, where shown). This is a sample that favours compounds with a hit; in the whole collection about 2.3% have one here. Unless noted, no stated cut-off is given here; in the data, active means inhibition above about 11%; inactive means the rest.

CC(C)(C)NC(=O)NC(=O)COC(=O)c1cccc(NS(=O)(=O)c2ccc(F)c(F)c2)c1	none
Clc1ccccc1-c1nnc2sc(C3COc4ccccc4O3)nn12 (stereo unspecified)	PLC-gamma1 inh 10.9 | PLCg1 ctr inactive | PLCbeta3 conf inactive
O=C(NCc1ccccc1)c1cccc(COc2ccccc2Cl)c1	none
O=C(CN1C(=O)NC2(CCCC2)C1=O)N1CCN(S(=O)(=O)c2cc(Cl)ccc2Cl)CC1	PLC-gamma1 inh 10 | PLCg1 ctr inactive | PLCbeta3 conf inactive
Cc1ccccc1-n1c(SC(C)C(N)=O)nnc1-c1cccnc1 (stereo unspecified)	PLC-gamma1 inh 11.4 | PLCg1 ctr inactive | PLCbeta3 conf inactive
O=C(NCc1ccc(F)cc1)c1cc2c(s1)CCCC2	PLCb3 inh 15, PLC-gamma1 inh 16 | PLCg1 ctr inactive | PLCbeta3 conf 11
NC(=O)C1CNc2ccccc2O1 (stereo unspecified)	PLC-gamma1 inh 11 | PLCg1 ctr inactive | PLCbeta3 conf inactive
CCCn1c(SCC(=O)NCC)nc2sc3c(c2c1=O)CCC3	PLC-gamma1 inh 9.6 | PLCg1 ctr inactive | PLCbeta3 conf inactive
CCOc1ccc(NC(=O)C2CCN(S(=O)(=O)c3cccnc3)CC2)cc1	PLC-gamma1 inh 12 | PLCg1 ctr inactive | PLCbeta3 conf inactive
CC12CCC(C(=O)Nc3ccccc3N3CCOCC3)(CC1=O)C2(C)C (stereo unspecified)	PLC-gamma1 inh 9.5 | PLCg1 ctr inactive | PLCbeta3 conf inactive
O=C(NCc1nc2ccccc2[nH]1)C1=C[C@H](C2CCCCC2)C[C@H](OCc2ccc(CO)cc2)O1	none
C=CCNC(=O)CN1CCC(c2nc3cc(C)c(C)cc3[nH]2)CC1	PLC-gamma1 inh 12.3 | PLCg1 ctr inactive | PLCbeta3 conf inactive
COc1ccccc1CN1CC(C(=O)N2CCC(C(=O)c3ccccc3)CC2)CCC1=O (stereo unspecified)	none
CCOC(=O)c1ccc(-c2ccc3oc(-c4ccsc4)cc(=O)c3c2)cc1F	PLC-gamma1 inh 10 | PLCg1 ctr inactive | PLCbeta3 conf inactive
O=C(Cc1ccccc1)NCCSCc1ccc(Cl)cc1	none
CCOc1ccc(CCNC(=O)c2[nH]c(C)c(C(C)=O)c2C)cc1OCC	PLC-gamma1 inh 9.8 | PLCg1 ctr inactive | PLCbeta3 conf inactive
CN1CCC(N[C@@H](Cc2c[nH]c3ccccc23)C(=O)NCC(c2ccccc2)c2ccccc2)(C(=O)NC2CCCCC2)CC1	none (no result: TbMetRS inhib)
O=C1NC[C@H](Cc2ccccc2)N(C[C@@H]2CCCN2C[C@H](Cc2ccccc2)N2C[C@H](Cc3ccccc3)N(CC3CCCCC3)C(=O)C2=O)C1=O	none
CCC1Oc2ccccc2N(CC(=O)N2CCCC2)C1=O (stereo unspecified)	PLC-gamma1 inh 9.7 | PLCg1 ctr inactive | PLCbeta3 conf inactive
N/C(=N\OC(=O)CCC1CCCC1)c1ccccn1	none
CC(C)OC(=O)c1ccc2ccc(-c3ccccc3)nc2c1	none
O=C1c2ccccc2C(=O)N1OCc1ccccc1[N+](=O)[O-]	PLC-gamma1 inh 13 | PLCg1 ctr inactive | PLCbeta3 conf inactive
O=C1NC(=S)SC1=C1CCCC1	PLC-gamma1 inh 26 | PLCg1 ctr 16 | PLCbeta3 conf inactive
CCOc1ccc(OCCC(=O)OCC(=O)NCc2ccccc2)cc1	none
COC(=O)c1ccc2nc(-c3cccc(Cl)c3)c(Cc3ccccc3C(F)(F)F)n2c1	none (no result: TbMetRS inhib)
CSc1ccccc1C(=O)C1CCCN(C(=O)c2cccc(Cn3cccn3)c2)C1 (stereo unspecified)	none
O=C(Cn1cccc1C(=O)c1ccccc1)NCc1ccc(Cl)cc1	none
O=C1C(=C(I)I)c2ccccc2-c2ccccc21	PLC-gamma1 inh 34 | PLCg1 ctr 39 | PLCbeta3 conf inactive
COc1cc(OC)cc(C(=O)NCC(=O)OCC(=O)N2c3ccccc3NC(=O)C2(C)C)c1	PLC-gamma1 inh 10.7 | PLCg1 ctr inactive | PLCbeta3 conf inactive
Nc1ccc(C(=O)N/N=C\C=C\c2cccc([N+](=O)[O-])c2)cc1	PLCb3 inh 16, PLC-gamma1 inh 15 | PLCg1 ctr inactive | PLCbeta3 conf inactive
CCOC(=O)C(CCCOc1ccccc1C)C(=O)OCC	PLC-gamma1 inh 12 | PLCg1 ctr inactive | PLCbeta3 conf inactive
CCCn1c(N2CCC(Cc3ccccc3)CC2)nc2c1c(=O)[nH]c(=O)n2C	PLC-gamma1 inh 11.6 | PLCg1 ctr inactive | PLCbeta3 conf inactive
CC(c1ccccc1)n1c(-c2ccccc2F)n[nH]c1=S (stereo unspecified)	PLC-gamma1 inh 9.9 | PLCg1 ctr inactive | PLCbeta3 conf inactive
COc1ccccc1NC(=O)Nc1nc(C(N)Cc2ccc(Cl)cc2)cs1 (stereo unspecified)	none
O=C(CC(=O)N/N=C/c1ccc(O)cc1)N/N=C/c1ccc(O)cc1	PLC-gamma1 inh 12 | PLCg1 ctr inactive | PLCbeta3 conf inactive
CSCCNC(=O)Nc1c(-c2c(Cl)cccc2Cl)noc1C	PLC-gamma1 inh 12 | PLCg1 ctr inactive | PLCbeta3 conf inactive
CCOC(=O)C1CCCN(C(=O)c2cc(F)ccc2C)CC1 (stereo unspecified)	none
O=C(NCC1CCCO1)c1cccc(S(=O)(=O)Nc2ccc(F)cc2)c1 (stereo unspecified)	none
COCCCNc1nc(N)c([N+](=O)[O-])c(NCc2ccccc2)n1	PLC-gamma1 inh 10 | PLCg1 ctr inactive | PLCbeta3 conf inactive
Cn1cnnc1Sc1ccc(C(=O)NCCC23CC4CC(CC(C4)C2)C3)cc1[N+](=O)[O-]	PLC-gamma1 inh 9.5 | PLCg1 ctr inactive | PLCbeta3 conf inactive
COc1ccc(C[C@H]2CN3C(=NC[C@H]3Cc3ccccc3)N2CCNC(=O)c2ccc(C)c(Br)c2)cc1	none (no result: ADAM10 inh, ADAM17 inh, PLCb3 inh, PLC-gamma1 inh)
CCC(C)c1ccc(O)c(NC(=S)NC(=O)c2cccnc2)c1 (stereo unspecified)	none
O=C(NN=C(c1ccccc1)c1ccccn1)c1ccccc1	PLC-gamma1 inh 9.7 | PLCg1 ctr inactive | PLCbeta3 conf inactive
COc1cccc(CN2C(=O)N(C(C)C)C(N(O)C(=O)NC(C)C)C2(C)C)c1OC (stereo unspecified)	PLCb3 inh 14.7, PLC-gamma1 inh 13.6 | PLCg1 ctr inactive | PLCbeta3 conf inactive
Cc1ccsc1/C=C1\SC(N)=NC1=O	PLC-gamma1 inh 10.1 | PLCg1 ctr inactive | PLCbeta3 conf inactive
CCS(=O)(=O)Nc1c(C)n(C)n(-c2ccccc2)c1=O	PLC-gamma1 inh 9.6 | PLCg1 ctr inactive | PLCbeta3 conf inactive
Cc1cccc(NC(=O)N2CCCC2C(=O)Nc2ccccc2)c1 (stereo unspecified)	PLC-gamma1 inh 12.7 | PLCg1 ctr inactive | PLCbeta3 conf inactive
COC(=O)C1CCN(CCCOc2ccc(CN3CCN(c4ccc([N+](=O)[O-])cc4)CC3)cc2)CC1	none
Cc1ccc(S(=O)(=O)N2CCN(C(=O)COC(=O)CCOc3ccccc3)CC2)c(C)c1	none
